These results are taken from ChEMBL document CHEMBL1124009 (J Med Chem, 1988).

One experiment has as its target Somatostatin receptor. In words: Binding affinity in competition with [125I]- CGP-23996 in somatostatin receptor binding to rat brain membrane. Summed up:
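Rat whole-brain membranes (adult male Sprague–Dawley) at 1.0% final tissue were incubated with 0.2 nM [125I]CGP 23,996 and analogues at 100–0.3 μM. Buffer was 50 mM Tris pH 7.4 with 2.0 mg/mL BSA, 20 μg/mL bacitracin and 5 mM MgCl2. Incubation ran 1 h at 37 °C and ended by rapid filtration through BSA-soaked GF/B filters.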

For experiment [1], the target named is Delta-type opioid receptor (Rattus norvegicus, UniProt P33533). In words: Binding affinity in competition with [3H]- DPDPE in Opioid receptor delta 1 binding to rat brain membrane. The procedure, abridged: (§1)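 Brains (minus cerebellum) of male Sprague–Dawley rats (200–250 g) were homogenized, preincubated 30 min at 25 °C and centrifuged twice at 43000g. Homogenate at 0.5% final was incubated with 0.5 nM [3H]CTOP (μ) or 1.0 nM [3H]DPDPE (δ) in 50 mM Tris-HCl pH 7.4 with 5 mM MgCl2, BSA 1 mg/mL and 100 μM PMSF, 120 min at 25 °C, in duplicate. Nonspecific binding was taken with 1 μM naloxone; bound label was filtered and scintillation counted; curves were fit by nonlinear least squares.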
Sequence of Delta-type opioid receptor (P33533 whole entry): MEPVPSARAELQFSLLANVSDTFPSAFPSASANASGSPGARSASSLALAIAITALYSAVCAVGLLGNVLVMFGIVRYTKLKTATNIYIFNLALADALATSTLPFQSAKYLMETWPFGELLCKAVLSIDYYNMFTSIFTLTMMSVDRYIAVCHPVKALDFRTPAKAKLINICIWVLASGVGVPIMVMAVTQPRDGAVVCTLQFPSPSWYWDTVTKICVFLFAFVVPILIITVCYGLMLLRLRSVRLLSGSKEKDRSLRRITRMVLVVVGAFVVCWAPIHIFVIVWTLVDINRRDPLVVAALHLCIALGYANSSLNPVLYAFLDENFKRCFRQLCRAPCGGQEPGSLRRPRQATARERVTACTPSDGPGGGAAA

A further experiment deals with Mu-type opioid receptor (Rattus norvegicus, UniProt P33535). In words: Binding affinity in competition with [3H]- CTOP in Opioid receptor mu 1 binding to rat brain membrane. Summed up:
as §1

A short description of experiment [2]: Ratio of selective binding affinity of mu receptor to that of somatostatin receptor.
The target in experiment [3] is Opioid receptors; mu & delta (Rattus norvegicus) (UniProt P33533+P33535). Put plainly: Ratio of selective binding affinity of mu receptor to that of delta opioid receptor. It counts as protein assay.
Sequence of Opioid receptors; mu & delta (Rattus norvegicus) (P33533 whole entry, looked up): as the sequence (P33533 whole entry) above
Sequence of Opioid receptors; mu & delta (Rattus norvegicus) (P33535 whole entry, looked up): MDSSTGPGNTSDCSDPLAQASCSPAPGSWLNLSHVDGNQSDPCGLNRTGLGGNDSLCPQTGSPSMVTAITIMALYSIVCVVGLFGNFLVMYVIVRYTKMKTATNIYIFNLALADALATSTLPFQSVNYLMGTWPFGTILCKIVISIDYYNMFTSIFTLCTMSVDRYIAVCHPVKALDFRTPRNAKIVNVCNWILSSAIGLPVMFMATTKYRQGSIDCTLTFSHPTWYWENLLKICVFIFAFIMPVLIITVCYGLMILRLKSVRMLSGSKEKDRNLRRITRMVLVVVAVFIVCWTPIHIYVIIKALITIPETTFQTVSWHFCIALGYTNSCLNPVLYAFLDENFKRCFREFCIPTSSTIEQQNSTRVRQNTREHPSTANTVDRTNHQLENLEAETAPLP

A value given as a limit tells only on which side of the number the result lay.

Sequence of Mu-type opioid receptor (P33535 whole entry): as the sequence (P33535 whole entry, looked up) above

On Somatostatin receptor, `C[C@@H](O)[C@H](NC(=O)[C@H]1NC(=O)[C@H]([C@@H](C)O)NC(=O)[C@H](CCCN)NC(=O)C(Cc2c[nH]c3ccccc23)NC(=O)[C@@H](Cc2ccc(O)cc2)NC(=O)[C@@H](NC(=O)[C@H]2Cc3ccccc3CN2C(=O)CN)CSSC1(C)C)C(N)=O` (stereo in doubt) [listing 1 of 2 here] gave an IC50 of 19.408 µM.
Turning to `C[C@@H](O)[C@H](NC(=O)[C@H]1NC(=O)[C@H]([C@@H](C)O)NC(=O)[C@H](CCCN)NC(=O)C(Cc2c[nH]c3ccccc23)NC(=O)[C@@H](Cc2ccc(O)cc2)NC(=O)[C@@H](NC(=O)[C@H]2Cc3ccccc3CN2C(=O)CN)CSSC1(C)C)C(N)=O` (stereo in doubt) [listing 2 of 2 here], the IC50 in experiment [1] was found to be 5.35 µM; at Mu-type opioid receptor, 0.278 µM.
At Somatostatin receptor, `C[C@@H](O)[C@@H]1NC(=O)[C@H](CCCCN)NC(=O)C(Cc2c[nH]c3ccccc23)NC(=O)[C@H](Cc2ccc(O)cc2)NC(=O)[C@@H](NC(=O)[C@H](N)Cc2ccccc2)CSSC(C)(C)[C@@H](C(=O)N[C@@H](CC(=O)O)C(N)=O)NC1=O` (stereo in doubt) [listing 1 of 2 here] registered an IC50 of 8.3 µM.
The same measure, in the same setting: the figure for `C[C@@H](O)[C@H](NC(=O)[C@H]1NC(=O)[C@H]([C@@H](C)O)NC(=O)[C@H](CCCCN)NC(=O)C(Cc2c[nH]c3ccccc23)NC(=O)[C@H](Cc2ccc(O)cc2)NC(=O)[C@@H](NC(=O)C(N)Cc2c[nH]c3ccccc23)CSSC1(C)C)C(N)=O` (stereo in doubt) [listing 1 of 2 here] is 1.599 µM.
On the same count and under the same terms, then `C[C@@H](O)[C@@H]1NC(=O)[C@H](CCCCN)NC(=O)C(Cc2c[nH]c3ccccc23)NC(=O)[C@H](Cc2ccc(O)cc2)NC(=O)[C@@H](NC(=O)[C@H](N)Cc2ccccc2)CSSC(C)(C)[C@@H](C(=O)N[C@@H](CO)C(N)=O)NC1=O` (stereo in doubt), with 1.888 µM.
Take `C[C@@H](O)[C@H](NC(=O)[C@@H]1NC(=O)[C@H](CCCCN)NC(=O)C(Cc2c[nH]c3ccccc23)NC(=O)[C@H](Cc2ccc(O)cc2)NC(=O)[C@@H](NC(=O)[C@@H](N)Cc2ccccc2)CSSC1(C)C)C(N)=O` (stereo in doubt) [listing 1 of 2 here]: in experiment [1], the IC50 was greater than 10 µM.
In the case of `C[C@@H](O)[C@H](NC(=O)[C@H]1NC(=O)[C@H]([C@@H](C)O)NC(=O)[C@H](CCCCN)NC(=O)C(Cc2c[nH]c3ccccc23)NC(=O)[C@@H](Cc2ccc(O)cc2)NC(=O)[C@@H](NC(=O)[C@H]2Cc3ccccc3CN2)CSSC1(C)C)C(N)=O` (stereo in doubt), the IC50 at Somatostatin receptor stood at 0.949 µM.
`C[C@@H](O)[C@@H]1NC(=O)[C@H](CCCCN)NC(=O)C(Cc2c[nH]c3ccccc23)NC(=O)[C@H](Cc2ccc(O)cc2)NC(=O)[C@@H](NC(=O)[C@H](N)Cc2ccccc2)CSSC(C)(C)[C@@H](C(N)=O)NC1=O` (stereo in doubt) [listing 1 of 3 here]: the figures for the Ratio in experiment [2] and in experiment [3] were 17 and greater than 87, respectively.
The molecule `CN[C@H](Cc1ccccc1)C(=O)N[C@H]1CSSC(C)(C)[C@@H](C(=O)N[C@H](C(N)=O)[C@@H](C)O)NC(=O)[C@H]([C@@H](C)O)NC(=O)[C@H](CCCN)NC(=O)C(Cc2c[nH]c3ccccc23)NC(=O)[C@H](Cc2ccc(O)cc2)NC1=O` (stereo in doubt) [listing 1 of 2 here] displayed a concentration for half-maximal inhibition (IC50) on Somatostatin receptor of 8.054 µM.
With `CN[C@H](Cc1ccccc1)C(=O)N[C@H]1CSSC(C)(C)[C@@H](C(=O)N[C@H](C(N)=O)[C@@H](C)O)NC(=O)[C@H]([C@@H](C)O)NC(=O)[C@H](CCCN)NC(=O)C(Cc2c[nH]c3ccccc23)NC(=O)[C@H](Cc2ccc(O)cc2)NC1=O` (stereo in doubt) [listing 2 of 2 here], the IC50 in experiment [1] is greater than 10 µM; on Mu-type opioid receptor, 0.284 µM.
In experiment [1], `C[C@@H](O)[C@H](NC(=O)[C@H]1NC(=O)[C@H]([C@@H](C)O)NC(=O)[C@H](CCCN)NC(=O)[C@@H](Cc2c[nH]c3ccccc23)NC(=O)[C@H](Cc2ccc(O)cc2)NC(=O)[C@@H](NC(=O)[C@H](N)Cc2ccccc2)CSSC1(C)C)C(N)=O` returned an IC50 of 5.6 µM.
Regarding `C[C@@H](O)[C@@H]1NC(=O)[C@H](CCCCN)NC(=O)C(Cc2c[nH]c3ccccc23)NC(=O)[C@H](Cc2ccc(O)cc2)NC(=O)[C@@H](NC(=O)[C@H](N)Cc2ccccc2)CSSC(C)(C)[C@@H](C(=O)N[C@@H](CC(N)=O)C(N)=O)NC1=O` (stereo in doubt) [listing 1 of 2 here], the IC50 in experiment [1] is greater than 10 µM; on Mu-type opioid receptor, 0.13 µM.
The corresponding values for `C[C@@H](O)[C@@H]1NC(=O)[C@H](CCCN)NC(=O)C(Cc2c[nH]c3ccccc23)NC(=O)[C@H](Cc2ccc(O)cc2)NC(=O)[C@@H](NC(=O)[C@H](N)Cc2ccccc2)CSSC(C)(C)[C@@H](C(N)=O)NC1=O` (stereo in doubt) [listing 1 of 2 here] are greater than 10 µM and 0.187 µM.
The matching figures for `C[C@@H](O)[C@H](NC(=O)[C@H]1NC(=O)[C@H]([C@@H](C)O)NC(=O)[C@H](CCCN=C(N)N)NC(=O)[C@@H](Cc2c[nH]c3ccccc23)NC(=O)[C@H](Cc2ccc(O)cc2)NC(=O)[C@@H](NC(=O)[C@H](N)Cc2ccccc2)CSSC1(C)C)C(N)=O`: 5.31 µM and 0.0021 µM.
`C[C@@H](O)[C@@H]1NC(=O)[C@H](CCCN)NC(=O)C(Cc2c[nH]c3ccccc23)NC(=O)[C@H](Cc2ccc(O)cc2)NC(=O)[C@@H](NC(=O)[C@H](N)Cc2ccccc2)CSSC(C)(C)[C@@H](C(N)=O)NC1=O` (stereo in doubt) [listing 2 of 2 here] yielded an IC50 on Somatostatin receptor of 47.273 µM.
Same read-out and setting: the figure for `C[C@@H](O)[C@@H]1NC(=O)[C@H](CCCCN)NC(=O)C(Cc2c[nH]c3ccccc23)NC(=O)[C@H](Cc2ccc(O)cc2)NC(=O)[C@@H](NC(=O)[C@H](N)Cc2ccccc2)CSSC(C)(C)[C@@H](C(=O)N[C@@H](CC(N)=O)C(N)=O)NC1=O` (stereo in doubt) [listing 2 of 2 here] is 1.801 µM.
With `C[C@@H](O)[C@@H]1NC(=O)[C@H](CCCCN)NC(=O)C(Cc2c[nH]c3ccccc23)NC(=O)[C@H](Cc2ccc(O)cc2)NC(=O)[C@@H](NC(=O)[C@H]2Cc3ccccc3CN2)CSSC(C)(C)[C@@H](C(=O)N[C@@H](CO)C(N)=O)NC1=O` (stereo in doubt) [listing 1 of 2 here], the values for the IC50 (in experiment [1]; at Mu-type opioid receptor) were 3.83 µM and 0.0078 µM, respectively.
The corresponding values for `C[C@@H](O)[C@@H]1NC(=O)[C@H](CCCCN)NC(=O)C(Cc2c[nH]c3ccccc23)NC(=O)[C@H](Cc2ccc(O)cc2)NC(=O)[C@@H](NC(=O)[C@H](N)Cc2ccccc2)CSSC(C)(C)[C@@H](C(=O)N[C@@H](CC(=O)O)C(N)=O)NC1=O` (stereo in doubt) [listing 2 of 2 here] are greater than 10 µM and 3.47 µM.
The corresponding values for `C[C@@H](O)[C@H](NC(=O)[C@H]1NC(=O)[C@H]([C@@H](C)O)NC(=O)[C@H](CCCCN)NC(=O)C(Cc2c[nH]c3ccccc23)NC(=O)[C@H](Cc2ccc(O)cc2)NC(=O)[C@@H](NC(=O)C(N)Cc2c[nH]c3ccccc23)CSSC1(C)C)C(N)=O` (stereo in doubt) [listing 2 of 2 here] are greater than 10 µM and 0.0063 µM.
In the case of `C[C@@H](O)[C@H](NC(=O)[C@H]1NC(=O)[C@H](CC(N)=O)NC(=O)[C@H](Cc2ccc(O)cc2)NC(=O)[C@@H](NC(=O)[C@H](N)Cc2ccccc2)CSSC1(C)C)C(N)=O`, the IC50 in experiment [1] is greater than 10 µM.
At Somatostatin receptor, `C[C@@H](O)[C@H](NC(=O)[C@H]1NC(=O)[C@H](CCCCN)NC(=O)C(Cc2c[nH]c3ccccc23)NC(=O)[C@@H](Cc2ccc(O)cc2)NC(=O)[C@@H](NC(=O)[C@H]2Cc3ccccc3CN2)CSSC1(C)C)C(N)=O` (stereo in doubt) [listing 1 of 2 here] registered an IC50 of 13.61 µM.
In the case of `C[C@@H](O)[C@@H]1NC(=O)[C@H](CCCCN)NC(=O)C(Cc2c[nH]c3ccccc23)NC(=O)[C@H](Cc2ccc(O)cc2)NC(=O)[C@@H](NC(=O)[C@H](N)Cc2ccccc2)CSSC(C)(C)[C@@H](C(N)=O)NC1=O` (stereo in doubt) [listing 2 of 3 here], the IC50 in experiment [1] is greater than 10 µM; at Mu-type opioid receptor it was 0.115 µM.
`C[C@@H](O)[C@H](NC(=O)[C@@H]1NC(=O)[C@H]([C@@H](C)O)NC(=O)[C@@H](Cc2c[nH]c3ccccc23)NC(=O)[C@H](Cc2ccc(O)cc2)NC(=O)[C@@H](NC(=O)[C@H](N)Cc2ccccc2)CSSC1(C)C)C(N)=O`: the IC50 in experiment [1] amounted to 7.82 µM; at Mu-type opioid receptor, 10 µM.
With `C[C@@H](O)[C@H](NC(=O)[C@H]1NC(=O)[C@H](CC(N)=O)NC(=O)[C@H](Cc2ccccc2)NC(=O)[C@@H](NC(=O)[C@H](N)Cc2ccc(O)cc2)CSSC1(C)C)C(N)=O`, the IC50 is no less than 10 µM in experiment [1] and 7.47 µM on Mu-type opioid receptor.
With `C[C@@H](O)[C@H](NC(=O)[C@@H]1NC(=O)[C@H](CCCCN)NC(=O)C(Cc2c[nH]c3ccccc23)NC(=O)[C@H](Cc2ccc(O)cc2)NC(=O)[C@@H](NC(=O)[C@@H](N)Cc2ccccc2)CSSC1(C)C)C(N)=O` (stereo in doubt) [listing 2 of 2 here], at Somatostatin receptor, the IC50 is 6.103 µM.
The same measure, in the same setting: then `C[C@@H](O)[C@@H]1NC(=O)[C@H](CCCCN)NC(=O)C(Cc2c[nH]c3ccccc23)NC(=O)[C@H](Cc2ccc(O)cc2)NC(=O)[C@@H](NC(=O)[C@H](N)Cc2ccccc2)CSSC(C)(C)[C@@H](C(N)=O)NC1=O` (stereo in doubt) [listing 3 of 3 here], with 1.942 µM; and `C[C@@H](O)[C@@H]1NC(=O)[C@H](CCCCN)NC(=O)C(Cc2c[nH]c3ccccc23)NC(=O)[C@H](Cc2ccc(O)cc2)NC(=O)[C@@H](NC(=O)[C@H]2Cc3ccccc3CN2)CSSC(C)(C)[C@@H](C(=O)N[C@@H](CO)C(N)=O)NC1=O` (stereo in doubt) [listing 2 of 2 here], with 1.499 µM.
As to `C[C@@H](O)[C@H](NC(=O)[C@H]1NC(=O)[C@H](CCCCN)NC(=O)C(Cc2c[nH]c3ccccc23)NC(=O)[C@@H](Cc2ccc(O)cc2)NC(=O)[C@@H](NC(=O)[C@H]2Cc3ccccc3CN2)CSSC1(C)C)C(N)=O` (stereo in doubt) [listing 2 of 2 here], the IC50 is greater than 10 µM in experiment [1] and 9.41 µM on Mu-type opioid receptor.

A word on the IC50: it is the concentration needed to halve the response being measured. Read a low IC50 as higher potency.
